This is an account of results in ChEMBL document CHEMBL4028868, “Click-Chemistry-Mediated Synthesis of Selective Melanocortin Receptor 4 Agonists” (J Med Chem, 2017).

Test [1] deals with T1, Melanocortin receptor 5 (Homo sapiens, UniProt P33032). The experiment in a line: Agonist activity at EYFP-fused human MC5R expressed in HEK293 cells after 16 to 20 hrs by CRE-driven reporter assay. The class given is functional, cell-based. The method in brief: (§1)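 HEK293 monoclonal lines carrying a single receptor/9×CRE-d2EYFP construct, selected with puromycin and FACS-sorted, kept in low-fluorescence DMEM. EYFP imaged with bright-field images, normalized to cell coverage, corrected for unstimulated cells and scaled to α-MSH maximum. Four-parameter fit constrained to minimum 0, at least three independent experiments.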
T1 sequence (P33032 whole entry, the tested form may be a part): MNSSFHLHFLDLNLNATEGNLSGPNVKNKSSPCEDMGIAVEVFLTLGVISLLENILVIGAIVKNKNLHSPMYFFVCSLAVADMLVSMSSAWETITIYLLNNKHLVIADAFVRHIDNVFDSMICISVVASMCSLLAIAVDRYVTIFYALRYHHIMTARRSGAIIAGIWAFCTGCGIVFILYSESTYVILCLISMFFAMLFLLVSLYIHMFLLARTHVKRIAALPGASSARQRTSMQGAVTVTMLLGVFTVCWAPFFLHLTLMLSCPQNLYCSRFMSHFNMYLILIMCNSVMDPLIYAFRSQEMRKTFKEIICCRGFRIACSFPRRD

The target of test [2] is T2, Melanocortin receptor 4 (Homo sapiens, UniProt P32245). The experiment in a line: Agonist activity at EYFP-fused human MC4R expressed in HEK293 cells after 16 to 20 hrs by CRE-driven reporter assay. The class given is functional, cell-based. In general terms: In a reporter assay the amount or activity of a reporter protein is the signal.
T2 sequence (P32245 whole entry, the tested form may be a part): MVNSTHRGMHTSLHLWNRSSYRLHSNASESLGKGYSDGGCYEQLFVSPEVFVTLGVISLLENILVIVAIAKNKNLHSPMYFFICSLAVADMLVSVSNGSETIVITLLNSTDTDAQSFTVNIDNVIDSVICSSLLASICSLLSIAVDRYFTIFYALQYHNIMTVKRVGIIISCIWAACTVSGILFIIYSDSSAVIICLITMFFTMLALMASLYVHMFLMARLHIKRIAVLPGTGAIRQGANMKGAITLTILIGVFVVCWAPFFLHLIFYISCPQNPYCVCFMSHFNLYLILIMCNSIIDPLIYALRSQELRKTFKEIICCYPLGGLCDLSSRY
The species named for the next test is Homo sapiens. The experiment in a line: Selectivity ratio of EC50 for EYFP-fused human MC3R expressed in HEK293 cells to EC50 for EYFP-fused human MC4R expressed in HEK293 cells. The class given is cell-based.
For test [3], the target named is T1, Melanocortin receptor 5. Briefly: Agonist activity at EYFP-fused human MC5R expressed in HEK293 cells after 16 to 20 hrs by CRE-driven reporter assay relative to alpha-MSH. The class given is functional, cell-based. The method in brief: as §1
Test [4] deals with T3, Melanocortin receptor 3 (Homo sapiens, UniProt P41968). Briefly: Agonist activity at EYFP-fused human MC3R expressed in HEK293 cells after 16 to 20 hrs by CRE-driven reporter assay relative to alpha-MSH. The class given is functional, cell-based. Put shortly:
as §1

In test [5] the target is T3, Melanocortin receptor 3. The experiment in a line: Agonist activity at EYFP-fused human MC3R expressed in HEK293 cells after 16 to 20 hrs by CRE-driven reporter assay. The class given is functional, cell-based. The method in brief: as §1
Test [6] has as its target T2, Melanocortin receptor 4. Briefly: Agonist activity at EYFP-fused human MC4R expressed in HEK293 cells assessed as increase in cAMP accumulation after 30 mins by luminescent enzymatic complementation based assay. The class given is functional, cell-based. (Changes in cAMP serve as a functional read-out for many G protein-coupled receptors.)

T3 sequence (P41968 whole entry, the tested form may be a part): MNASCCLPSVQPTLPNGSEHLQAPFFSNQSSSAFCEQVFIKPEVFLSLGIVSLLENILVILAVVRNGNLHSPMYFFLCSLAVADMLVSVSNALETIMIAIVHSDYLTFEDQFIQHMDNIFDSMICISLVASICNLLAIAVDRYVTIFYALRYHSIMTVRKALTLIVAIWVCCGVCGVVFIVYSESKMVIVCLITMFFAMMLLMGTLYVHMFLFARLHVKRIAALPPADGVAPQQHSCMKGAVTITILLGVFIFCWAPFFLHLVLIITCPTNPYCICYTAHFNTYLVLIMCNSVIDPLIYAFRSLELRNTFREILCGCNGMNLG

Regarding `CSCC[C@H](NC(=O)[C@@H]1Cc2cn(nn2)C[C@H](NC(=O)[C@@H](N)CCCCN)C(=O)N[C@@H](Cc2cnc[nH]2)C(=O)N[C@H](Cc2ccccc2)C(=O)N[C@@H](CCCNC(=N)N)C(=O)N[C@@H](Cc2c[nH]c3ccccc23)C(=O)N1)C(=O)O`, the EC50 (usually the concentration giving half of the maximal effect) was found to be 299 nM at Melanocortin receptor 5 [1], 1.8 nM at Melanocortin receptor 4 [2], 123 nM at Melanocortin receptor 3 [5] and 9.2 nM at Melanocortin receptor 4 [6]. Further, the Ratio EC50 in the test listed under Homo sapiens stood at 70. The Emax (commonly the greatest response seen or fitted, relative to the assay's reference) at Melanocortin receptor 5 [3] is 120%; at Melanocortin receptor 3 [4], 105%.
